Most compounds without a hit are left out; they make up all but 4.7% or so of the library.
AHR activator: human AHR activation; P35869; 2.5% of 320,000 active; AID 2796; activation, % at 5 µM; AHR-responsive luciferase reporter cells, luminescence; in the data active = activation above about 47%
FXN GAA850 act: increases GAA850 frataxin promoter reporter activity | HEK293 lucGAA850 FXN promoter luciferase reporter, 24 h; percent of 10 µM SAHA response | activation, % at 6 µM | 0.56% of 360,000 active;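 active = activation above the average of all compounds screened plus 3 SD, cutoff fixed separately per campaign, cut at about 7.5% in these data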
MC4R ag barr: activates human MC4R beta-arrestin recruitment | P32245 | U2OS MC4R beta-arrestin complementation, luminescence; percent of melanotan II response, DMSO zero | activation, % at 8.9 µM | 0.98% of 360,000 active | AID 540308;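 active = activation above a per-plate cutoff, the mean activation of sample wells on that plate plus 3 SD, cut at about 8% in these data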
Target sequence (P32245 whole entry, looked up): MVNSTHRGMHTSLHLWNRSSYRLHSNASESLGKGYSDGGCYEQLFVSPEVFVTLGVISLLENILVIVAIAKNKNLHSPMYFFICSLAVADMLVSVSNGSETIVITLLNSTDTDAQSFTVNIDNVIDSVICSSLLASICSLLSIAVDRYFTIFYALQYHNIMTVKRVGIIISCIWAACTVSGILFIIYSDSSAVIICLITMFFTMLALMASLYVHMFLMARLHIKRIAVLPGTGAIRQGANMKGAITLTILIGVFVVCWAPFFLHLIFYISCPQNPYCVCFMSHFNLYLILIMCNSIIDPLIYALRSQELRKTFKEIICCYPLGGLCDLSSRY
MC4R antag cAMP: blocks human MC4R cAMP signaling; inhibition, % at 6.5 µM; MC4R-expressing cells, MTII-stimulated cAMP, LANCE TR-FRET; P32245; 0.48% of 360,000 active;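 active = inhibition above its plate's cutoff, the mean of tested wells on that plate plus 3 SD, cut at about 29% in these data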
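Assay system: human MC4R-expressing U2OS cells; reagent: Melanotan II stimulation of cells; dosing: 6.5 µM single dose; timing: compound 30 min, challenge 1 h, detection 1 h; signal: TR-FRET cAMP assay; replicates: one well per compound, no replicates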
HTR2A ag: mouse HTR2A agonism via beta-arrestin recruitment. P35363. CHO-K1 mHTR2A beta-arrestin complementation, luminescence; percent of 30 µM serotonin response. activation, % at 7.6 µM. 0.66% of 360,000 active. AID 624169;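 active = activation above a run cutoff, the mean activation of all tested compounds plus 3 SD, cut at about 14% in these data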
Numbers stand for hits; . = inactive; / = not tested or not shown.

SMILES	AHR activator	FXN GAA850 act	MC4R ag barr	MC4R antag cAMP	HTR2A ag
Cc1ccc(C(=O)NNC(=O)c2ccccc2-n2cccc2)cc1	.	.	.	.	.
C=CCc1c(C)nc(C)nc1N/N=C/c1ccccc1	66	.	.	.	.
COc1ccc(C2CC(c3ccc(Cl)cc3Cl)Nc3nc(N)nn32)cc1 (centres undefined)	.	.	.	.	.
CC(C)[C@H](NC(=O)c1c(F)cccc1F)C(=O)Nc1cccc(Br)c1	.	.	8.6	.	.
O=C(N/N=C/c1cc2c(cc1[N+](=O)[O-])OCO2)c1cccnc1	51	.	.	.	.
Cc1cc(=O)[nH]c(SCc2cccc3ccccc23)n1	.	.	.	.	.
O=C(Nc1ccc(Cl)cc1)Nc1ccccc1Sc1ncc([N+](=O)[O-])s1	66.2	.	.	.	.
CCOc1ncccc1C(=O)Nc1cccc(-c2nnc3n2CCCCC3)c1	47	.	.	.	.
CC(=O)n1cc([C@H]2C=C(C(=O)NCc3ccccc3)O[C@@H](OCc3ccc(CO)cc3)C2)c2ccccc21	65	.	.	.	.
Cc1cc(-c2nc3cccnc3s2)ccc1NS(=O)(=O)c1ccc2c(c1)OCCO2	48	.	.	.	.
CCCCNC(=O)C[C@@H]1C[C@@]2(C(=O)OCC)CCC=C2N(Cc2ccc(Cl)cc2Cl)C1=O	/	/	/	/	.
Clc1cccc(Cl)c1COc1ccccc1CNn1cnnc1	58.9	.	.	.	.
N#Cc1c(/N=C/C=C/c2ccccc2)sc2c1CCCC2	.	.	.	.	16.3
OCCN1CCN(c2ncnc3c2ncn3[C@H]2CN(Cc3cccc(C(F)(F)F)c3)C[C@@H](CO)O2)CC1	/	.	.	.	.
Nc1nc2ncccn2c1-c1ccc(C(F)(F)F)cc1	/	/	/	/	.
CCOc1ccccc1NC(=O)CC1Nc2ccccc2NC1=O (centres undefined)	78	.	.	.	.
O=C(CSc1ccc(S(=O)(=O)N2CCOCC2)cn1)Nc1ccc(F)c(F)c1	.	.	.	.	.
COCCOc1ccc(C(F)(F)F)cc1NC(=O)c1ccccc1F	61	.	.	.	.
CC(C)c1ccc(NC(=O)c2cc(S(=O)(=O)N3CCCC3)c[nH]2)cc1	49	.	.	.	.
Cc1ccc(N2NC(C)(c3cccs3)NC2=S)cc1 (centres undefined)	52.4	.	.	.	.
O=C(NNC(=O)c1ccccc1F)c1ccc(-c2ccc(Cl)cc2)o1	68	.	.	.	.
CCC(=O)N1CCC1(C)C(=O)Nc1ccccc1 (centres undefined)	/	.	.	.	.
O=C(COc1ccc(Br)cc1Cl)NC(=S)Nc1ccccn1	.	.	.	.	.
CCc1cc(=S)n2c([nH]c3ccccc32)c1C#N	.	.	.	.	.
O=[N+]([O-])c1ccc(O)c(/C=N/Nc2nc3ccccc3[nH]2)c1	57.0	.	.	.	.
SMILES	AHR activator	FXN GAA850 act	MC4R ag barr	MC4R antag cAMP	HTR2A ag
CC(C)CSCC1OC(n2cnc3c(N)nccc32)C(O)C1O (centres undefined)	/	.	.	.	.
COc1cccc(NC(=O)CN(C)C(=O)c2ccc(NC(=O)CC3SC(N4CCCC4)=NC3=O)cc2)c1 (centres undefined)	/	.	.	.	.
COc1ccc2nc(C)cc(Nc3ccccc3OC)c2c1	/	.	.	.	.
COc1ccc(/C=N\NS(=O)(=O)c2ccc(Br)cc2)cc1COc1ccccc1[N+](=O)[O-]	.	.	.	.	.
CN(C)c1ccc(C=c2c3ccccc3n3c2c2ccccc2[n+]3C)cc1	/	.	14	.	.
O=C1/C(=C/c2ccccc2F)SC(=S)N1CC(=O)N1CCCCC1c1cccnc1 (centres undefined)	.	.	.	.	.
O=C(NCc1ccccc1)c1ccc(NC(=O)C2CCC2)cc1	/	.	.	.	.
O=C1CNCc2[nH]c3ccccc3c2N1c1ccccc1	54	.	.	.	.
C[C@@H]1CN([C@H](C)CO)C(=O)CCCn2nncc2CO[C@@H]1CN(C)S(=O)(=O)c1ccc2ccccc2c1	/	.	.	.	.
C=CCc1ccccc1OCCSc1nc2ccc([N+](=O)[O-])cc2s1	56	.	.	.	.
Cc1ccc(CNC(=O)C2CCCN(S(=O)(=O)c3cccnc3)C2)cc1 (centres undefined)	.	.	.	.	.
CCOC(=O)C1=C(N)Oc2ccc3ccccc3c2C1c1cccc(O)c1 (centres undefined)	50	.	.	.	.
O=C(COc1cccc2cccnc12)N/N=C1\SCC(=O)N1Cc1ccccc1	52.4	.	.	.	.
COc1ccc(OC)c(N=c2oc3c(OC)cccc3cc2C(=O)NCc2ccco2)c1	.	.	.	.	.

High-throughput results from PubChem.
